# Data taken from ChEMBL document CHEMBL1155208 (Eur J Med Chem, 2009).
# Tests used:
# [1] = system: Rattus norvegicus; test: Acute toxicity in po dosed rat assessed as death after 1 week; type: organism-based; details: in vivo, 168 h
# Summary of the method: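 Rats fasted 16 h, six per group, given various oral doses; deaths recorded daily over 1 week of observation after treatment.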
# [2] = molecular target: T1, Muscarinic acetylcholine receptor M1 (Rattus norvegicus, UniProt P08482); test: Displacement of [3H]QNB from muscarinic M1 receptor in Wistar rat brain cortex membrane after 2 hrs by liquid scintillation counting; type: cell membranes
# T1 sequence (P08482 whole entry): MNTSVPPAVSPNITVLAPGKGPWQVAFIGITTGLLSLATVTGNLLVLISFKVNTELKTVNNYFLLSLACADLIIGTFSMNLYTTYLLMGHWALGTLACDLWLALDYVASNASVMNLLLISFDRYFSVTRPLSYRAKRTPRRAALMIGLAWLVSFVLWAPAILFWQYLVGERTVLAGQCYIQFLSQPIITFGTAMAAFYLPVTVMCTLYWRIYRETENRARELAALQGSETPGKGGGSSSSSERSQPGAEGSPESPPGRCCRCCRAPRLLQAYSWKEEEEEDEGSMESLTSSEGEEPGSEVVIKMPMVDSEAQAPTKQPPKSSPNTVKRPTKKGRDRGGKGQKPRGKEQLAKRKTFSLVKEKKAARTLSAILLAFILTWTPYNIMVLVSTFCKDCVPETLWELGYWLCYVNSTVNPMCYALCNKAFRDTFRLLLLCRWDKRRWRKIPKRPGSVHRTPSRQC
# [3] = system: Rattus norvegicus; test: Antiamnesic activity against scopolamine-induced memory loss in Wistar rat assessed as time taken to reach shock free zone at 0.1 mg/kg, ip measured for 15 mins by passive avoidance step-down task test; type: functional; parameters: unit not given beside the values; details: route intraperitoneal
# Summary of the method: (§1)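 Male Wistar rats (200-250 g), scopolamine 0.4 mg/kg ip to induce memory loss; test compound 0.1 mg/kg ip given together with scopolamine. Passive avoidance step-down task run in a rodent memory evaluator. Read-outs: basal latency (s) to reach the shock-free zone over trials I-III, memory latency (s) and number of mistakes, given as mean ± S.E.M.; p < 0.005 taken as significant.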
# [4] = system: Rattus norvegicus; test: Effect on scopolamine-induced memory loss and learning impairment in Wistar rat assessed as transfer latency at 0.1 mg/kg, ip after 30 mins by elevated plus maze test; type: functional; parameters: unit not given beside the values; details: route intraperitoneal
# Summary of the method: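 Male Wistar rats on an elevated plus maze. Scopolamine 0.4 mg/kg ip; test compound 0.1 mg/kg ip given together with scopolamine 30 min before exploration; controls received distilled water. On day 1 each rat explored the maze for 90 s. Transfer latency was measured on day 1 (TL1, learning) and on day 2 in the same animals (TL2, memory), and the average was reported.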
# [5] = system: Rattus norvegicus; test: Antiamnesic activity against scopolamine-induced memory loss in Wistar rat assessed as latency time at 0.1 mg/kg, ip measured for 15 mins by passive avoidance step-down task test; type: functional; parameters: unit not given beside the values; details: route intraperitoneal; summary of the method: as §1
# [6] = system: Rattus norvegicus; test: Antiamnesic activity against scopolamine-induced memory loss in Wistar rat assessed as number of mistake done at 0.1 mg/kg, ip measured for 15 mins by passive avoidance step-down task test; type: functional; details: route intraperitoneal; summary of the method: as §1
SMILES,Activity [1],IC50 [2],Ki [2],Activity [3],Activity [4],Activity [5],Activity [6]
CN1CCC=C(C2SCC(=O)N2c2ccc(C(=O)O)cc2)C1 (stereo unspecified),Non-toxic,74 µM,37 µM,6,18,4,14
CC(C)N1C(=O)CSC1C1=CCCN(C)C1 (stereo unspecified),Non-toxic,579 µM,97 µM,8,35,3,30
CN1CCC=C(C2SCC(=O)N2c2ccc(Br)cc2)C1 (stereo unspecified),Non-toxic,536 µM,122 µM,7,38,3,29
CN1CCC=C(C2SCC(=O)N2c2ccc([N+](=O)[O-])cc2)C1 (stereo unspecified),Non-toxic,158 µM,43 µM,7,21,4,25
CN1CCC=C(C2SCC(=O)N2c2ccccc2)C1 (stereo unspecified),Non-toxic,886 µM,105 µM,8,44,4,32
CN1CCC=C(C2SCC(=O)N2c2ccc(Nc3ccccc3)cc2)C1 (stereo unspecified),Non-toxic,48 µM,19 µM,5,14,3,16
CN1CCC=C(C2SCC(=O)N2c2cccc(O)c2)C1 (stereo unspecified),Non-toxic,563 µM,102 µM,6,22,3,23
CCCCCCN1C(=O)CSC1C1=CCCN(C)C1 (stereo unspecified),Non-toxic,632 µM,110 µM,7,30,4,21
CCN1C(=O)CSC1C1=CCCN(C)C1 (stereo unspecified),Non-toxic,670 µM,230 µM,4,45,2,21
CN1CCC=C(C2SCC(=O)N2Cc2ccccc2)C1 (stereo unspecified),Non-toxic,789 µM,149 µM,7,19,4,30
Cc1ccc(N2C(=O)CSC2C2=CCCN(C)C2)c([N+](=O)[O-])c1 (stereo unspecified),Non-toxic,626 µM,125 µM,5,40,3,25
CCCCN1C(=O)CSC1C1=CCCN(C)C1 (stereo unspecified),Non-toxic,68 µM,32 µM,5,17,4,12
CN1CCC=C(C2SCC(=O)N2c2ccc(Cl)cc2)C1 (stereo unspecified),Non-toxic,653 µM,200 µM,3,42,3,28
